# Experimental data pooled from the literature.
# Each line is one published result; the experiments were not run side by side.
# Target: Ribosomal protein S6 kinase beta-1 (RPS6KB1, Homo sapiens, UniProt P23443)
SMILES,read-out,mode,technique,tested at,measurement,value
CO[C@@H]1[C@H](N(C)C(=O)c2ccccc2)C[C@H]2O[C@]1(C)n1c3ccccc3c3c4c(c5c6ccccc6n2c5c31)C(=O)NC4,enzyme activity,inhibitor,,1 µM,inhibition,36%
Cc1cc(O)c(-c2ccc([C@@H](C)CN(C)C)cc2)c2c1[nH]c(=O)c1sccc12,enzyme activity,inhibitor,,0.1 µM,inhibition,-5.29%
CC(C)S(=O)(=O)c1ccc2nccc(Nc3ccc4sc(C5CCCC5)nc4c3)c2c1,enzyme activity,inhibitor,,1 µM,activity vs control,110%
COc1ccc2oc(-c3ccc4nc(N)oc4c3)c/c(=N\c3ccccc3NC(=O)CCN)c2c1,binding,,,1 µM,remaining binding,98%
Cc1ccc(NC(=O)c2ccnc(C(F)(F)F)c2)cc1-c1cc(OCCO)nc(N2CCOCC2)c1,binding,,,1 µM,remaining binding,100%
C=CC(=O)N1CCC([C@@H]2CCNc3c(C(N)=O)c(-c4ccc(Oc5ccccc5)cc4)nn32)CC1,enzyme activity,inhibitor,,1 µM,inhibition,1%
C[C@H]1CC[C@H](n2c3cnccc3c3cnc(Nc4ccc5c(n4)CCN(C(=O)CO)C5)nc32)CC1,cell-free assay,,,1 µM,remaining signal,78%
CCCCC(=O)Nc1ccc(-c2ccc3ncn(CCC)c(=O)c3c2)cn1,binding,,competition with immobilised ligand,0.5 µM,remaining binding,98%
